From publication PMC3406685 (The Journal of Biological Chemistry, 2012)
“Also recorded” adds a separate entry of the source.

Experiments:
Rugli cells (α1β1) = experiment: Real-time Rugli cell adhesion; type: cell-based, rat; details: xCELLigence
PC12 cells (α1β1) = experiment: Real-time PC12 cell adhesion using xCELLigence; type: cell-based, rat; details: for PC12 cell adhesion (cell index), in words: […] 10^4 cells/well, 2 mM Mg^2+; for PC12 cell adhesion (cell index), in words / PC12 cell adhesion in presence of EDTA: 2 h; for PC12 cell adhesion in presence of EDTA: 2 mM EDTA; for PC12 cell adhesion relative to II-27: Mg^2+, % of the level attained with II-27, four independent experiments
α2β1 = details: cited from earlier work; for affinity for α2β1, in words: ref [37], [38]; for affinity for the α2 I domain, in words: ref [39], [46]
[1] = tested on: C2C12-α2^+ cells (human α2β1); experiment: Real-time adhesion of C2C12-α2^+ cells; type: cell-based, mouse cells expressing human α2β1; details: xCELLigence; 25,000 cells/well, 2 h; GPP10 control
[2] = tested on: C2C12-α11^+ cells (human α11β1); experiment: Real-time adhesion of C2C12-α11^+ cells; type: cell-based, mouse cells expressing human α11β1; details: xCELLigence; 25,000 cells/well, 2 h; GPP10 control
[3] = tested on: parental C2C12 cells lacking collagen-binding integrins; experiment: Adhesion of parental C2C12 cells; type: cell-based, mouse; details: real-time adhesion, GPP10 control
[4] = tested on: recombinant human α2 I domain; experiment: SPBA, wild-type α2 I domain to coated peptides; type: binding; details: 0.1 μg protein/well, four independent experiments
α1β1 = details: cited from earlier work; for preference of α1β1 and α10β1 among collagens, in words: ref [28], [29]
[5] = tested on: α1β1-expressing Rugli cells; details: ref [54]; cited from earlier work
[6] = tested on: recombinant human α1 I domain; experiment: Solid-phase binding assay; details: conclusion from all data together
[7] = tested on: constitutively active E317W α1 I domain; experiment: SPBA, constitutively active E317W α1 I domain to coated peptides; type: binding; details: 0.1 μg protein/well, four independent experiments
[8] = tested on: constitutively active E318W α2 I domain; experiment: SPBA, constitutively active E318W α2 I domain to coated peptides; type: binding; details: 0.1 μg protein/well, four independent experiments
How it was run: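 GST-tagged I domain (0.1 μg/well) added to triple-helical peptides coated at 10 μg/ml (1 h, 22 °C), blocked 1 h with TBS/50 mg/ml BSA. Binding 1 h at room temperature in TBS/1 mg/ml BSA with 2 mM MgCl₂ or EDTA. Detected with HRP anti-GST (1:10,000, 1 h) and TMB colour. Mean ± S.E. of four independent experiments, each in triplicate.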

Compound: CCCCCCCCCCCCCC(=O)O[C@@H]1[C@@H](C)[C@@]2(O)[C@@H](C=C(CO)C[C@]3(O)C(=O)C(C)=C[C@@H]23)[C@@H]2C(C)(C)[C@]12OC(C)=O [PMA, phorbol 12-myristate 13-acetate, reference compound]
- Effect of PMA treatment on Rugli cell adhesion (Rugli cells (α1β1); 1 μM PMA, 30 min): increased both the rate of onset of adhesion and the peak cell index

Compound: GAOGER
- PC12 cell adhesion (cell index), in words (PC12 cells (α1β1); xCELLigence): Moderate binding

Compound: GASGER
- affinity for α2β1, in words (α2β1): intermediate or low affinity, which increased upon cell activation

Compound: GDQGVOGEAGAO [II-27-B]
- C2C12-α2^+ cell adhesion, in words [1]: None of these cells showed any specific binding
- C2C12-α11^+ cell adhesion, in words [2]: None of these cells showed any specific binding
- parental C2C12 cell adhesion, in words [3]: None of these cells showed any specific binding
- PC12 cell adhesion in presence of EDTA (PC12 cells (α1β1); xCELLigence): no adhesion was observed in the presence of EDTA
- PC12 cell adhesion relative to II-27 (PC12 cells (α1β1); xCELLigence): ~40%
- adhesion of wild-type α2 I domain, in words [4]: did not bind

Compound: GFPGEN
- α1β1 selectivity / α1 I domain affinity, in words (α1β1; expressed within Streptococcus pyogenes collagen-like molecules, ref [40]): selective ligand for α1β1; also recorded: higher affinity for the α1 I domain compared with GFPGER

Compound: GFPGER
- affinity for the α2 I domain, in words (α2β1): high or moderate affinity motifs for the α2 I domain
- PC12 cell adhesion (cell index), in words (PC12 cells (α1β1); xCELLigence): weak binding (lower compared with GFOGER)
- ligand quality for α1β1-expressing Rugli cells, in words [5]: poor ligand for α1β1-expressing Rugli cells

Compound: GKOGDQGVOGEAGAO [II-27-C]
- C2C12-α2^+ cell adhesion, in words [1]: None of these cells showed any specific binding
- C2C12-α11^+ cell adhesion, in words [2]: None of these cells showed any specific binding
- parental C2C12 cell adhesion, in words [3]: None of these cells showed any specific binding
- PC12 cell adhesion in presence of EDTA (PC12 cells (α1β1); xCELLigence): no adhesion was observed in the presence of EDTA
- PC12 cell adhesion relative to II-27 (PC12 cells (α1β1); xCELLigence): ~40%
- PC12 cell adhesion (cell index), in words (PC12 cells (α1β1); xCELLigence): no greater than to GVOGEA
- adhesion of wild-type α2 I domain, in words [4]: did not bind

Compound: GLKGEN
- PC12 cell adhesion (cell index), in words (PC12 cells (α1β1); xCELLigence): only slight activity

Compound: GLOGEA
- affinity for the α2 I domain, in words (α2β1): high or moderate affinity motifs for the α2 I domain

Compound: GLOGER
- affinity for the α1 I domain versus α2 I domain, in words (α1β1; ref [37], [38]): relatively higher affinity for the α1 I domain than for the α2 I domain

Compound: GLSGER
- affinity for α2β1, in words (α2β1): intermediate or low affinity, which increased upon cell activation

Compound: GMOGER
- affinity for the α2 I domain, in words (α2β1): high or moderate affinity motifs for the α2 I domain
- PC12 cell adhesion (cell index), in words (PC12 cells (α1β1); xCELLigence): Moderate binding

Compound: GPOGPOGEGGKOGDQGVOGEAGAOGV [II-27]
- overall α1β1 recognition / selectivity, in words [6]: new α1β1-binding activity
- C2C12-α2^+ cell adhesion, in words [1]: None of these cells showed any specific binding; also recorded: did not bind
- C2C12-α11^+ cell adhesion, in words [2]: None of these cells showed any specific binding; also recorded: did not bind
- adhesion of active E317W α1 I domain, in words [7]: E317W but not E318W bound strongly
- parental C2C12 cell adhesion, in words [3]: None of these cells showed any specific binding
- Increase of PC12 cell binding upon substitution of Mg^2+ with Mn^2+ (PC12 cells (α1β1); real-time binding assay, Mn^2+ vs Mg^2+ (data not shown)): 65%
- PC12 cell adhesion, comparison of selected peptides (Fig. 7) (PC12 cells (α1β1); xCELLigence, 25,000 cells/well, mean cell index after 2 h, three experiments): bound most strongly to III-7 and then to II-27 and II-28
- adhesion of wild-type α2 I domain, in words [4]: did not bind
- adhesion of active E318W α2 I domain, in words [8]: E317W but not E318W bound strongly
- Rugli cell adhesion without activation, in words (Rugli cells (α1β1); control Rugli cells): moderate ligand for α1β1

Compound: GQRGER
- affinity for α2β1, in words (α2β1): intermediate or low affinity, which increased upon cell activation

Compound: GROGER
- affinity for the α2 I domain, in words (α2β1): high or moderate affinity motifs for the α2 I domain
- PC12 cell adhesion (cell index), in words (PC12 cells (α1β1); xCELLigence): only slight activity

Compound: GSOGEN
- overall α1β1 recognition / selectivity, in words [6]: displays little activity

Compound: collagen IV: monomeric pepsin-digested human collagen IV (C-5533) [reference compound]
- preference of α1β1 and α10β1 among collagens, in words (α1β1): preferentially bind collagen types IV and VI over fibrillar collagens
- affinity of α1β1 for collagen IV, in words (α1β1; ref [30]): high affinity

Compound: collagen VI: collagen type VI
- preference of α1β1 and α10β1 among collagens, in words (α1β1): preferentially bind collagen types IV and VI over fibrillar collagens
